Results of several laboratories.
Protocols differ between the studies behind these lines.
Cell line: HCT-116
Effect on: cell growth or viability

The IC50 of `O=[N+]([O-])c1cc(Br)c(O)c(C=NNc2ccc(Cl)cc2)c1` is reported as 16.6 µM (MTT; 24 h).
`O=C1/C(=C/c2ccc3ccccc3c2O)NC(=S)N1c1ccccc1` has an IC50 of 7.25 µg/mL (MTT).
`CONC(=O)Cc1c(C)n(-c2nc3c(c(NCc4ccccc4)n2)CCCN3)c2ccccc12` has an IC50 of 4.2 µM (ATP luminescence; 72 h).
For `Cc1cc(NS(=O)(=O)c2ccc(NC(=O)/C(C#N)=C/c3ccc(N4CCOCC4)cc3)cc2)no1`, the IC50 was 67.8 µM (MTT; 48 h).
`O=[N+]([O-])c1ccc(O)c(C=NNc2ccc(Cl)cc2)c1` gave an IC50 of 11 µM (MTT; 24 h).
With `Cc1cccc(NC(=O)Cn2cc(COc3ncnc4[nH]cnc34)nn2)c1` the IC50 was 55.3 µM (MTT).
`CC(=O)O[C@@H]1[C@@H](OC(C)=O)[C@H](OC(C)=O)CO[C@H]1n1cc(Cn2c(C(=O)/C=C/c3ccc(F)cc3)nc3ccccc32)nn1` gave an IC50 of 9.97 µM (LDH; 48 h).
`COc1cccc2c1C(=O)c1c(O)c3c(c(O)c1C2=O)C[C@@](O)(C(=O)CO)C[C@@H]3O[C@H]1C[C@H](N)[C@H](O)[C@H](C)O1` has an IC50 of 10.5 µM (MTT; 24 h).
The IC50 of `O=C(C=Cc1cccs1)c1ccc(OCCCOc2ccc(C(=O)C=Cc3cccs3)cc2)cc1` is reported as 30.7 µM (MTT; 48 h).
The IC50 of `C=CCN1C(=O)C(=Nc2cccc(C)c2)c2ccccc21` is reported as > 100 µM (MTT; 48 h).
`O=[N+]([O-])c1cc(Br)c(O)c(C=NNc2ccccc2)c1` gave an IC50 of 11.7 µM (MTT; 24 h).
`O=C1CS/C(=N\c2cc(C(F)(F)F)ccc2-c2nnc(N3C(=O)CS/C3=N\c3ccc(-c4ccccc4)cc3)s2)N1c1ccc(-c2ccccc2)cc1` gave an IC50 of 92.3 µM (MTT).
With `O=C(C=Cc1ccc(OCCCOc2ccc(C=CC(=O)c3cccs3)cc2)cc1)c1cccs1` the IC50 was 120 µM (MTT; 48 h).
The IC50 of `COc1ccc(NC(=S)N/N=C/c2cccc3cc4ccccc4nc23)cc1` is reported as > 50 µM (MTT; 48 h).
The IC50 of `O=C(O)c1nn(Cc2ccc(Cl)cc2Cl)c2ccccc12` is reported as 247 µM (48 h).
With `CN1CCC(NC2CCc3[nH]c4c(C(N)=O)ccc(-c5ccccc5Cl)c4c3C2)CC1` (stereo not shown) the IC50 was 0.00023 µM (96 h).
The IC50 of `Cc1cc2c(C(N)=O)cccc2n1-c1nc2c(c(NCc3ccccc3O)n1)CCCN2` is reported as 5 µM (ATP luminescence; 72 h).
For `O=C1CS/C(=N\c2cc(C(F)(F)F)ccc2-c2nnc(N3C(=O)CS/C3=N\c3ccc(Cl)cc3)s2)N1c1ccc(Cl)cc1`, the IC50 was 46.2 µM (MTT).
With `O=[N+]([O-])c1ccc(NC(=S)N/N=C/c2cccc3cc4ccccc4nc23)cc1` the IC50 was > 50 µM (MTT; 48 h).
For `O=C(CSc1nc2ccccc2s1)N/N=C/c1ccc(OCC(=O)Nc2cccc(Br)c2)cc1`, the IC50 was > 100 µM (MTS; 72 h).
The IC50 of `O=C1C(=Nc2ccccc2Br)c2ccccc2N1Cc1ccccc1` is reported as 1.1 µM (MTT; 48 h).
The IC50 of `N#Cc1ccc(-c2cc(CNc3cccc4cccnc34)on2)cc1` is reported as > 100 µM (MTS; 72 h).
For `O=C(CCc1ccc(Cl)cc1)N1C(=O)C(=Nc2ccc(Cl)cc2Br)c2ccccc21`, the IC50 was 23.2 µM (MTT; 48 h).
The IC50 of `O=C1/C(=C/c2ccc(O)cc2O)NC(=S)N1c1ccccc1` is reported as 91.3 µg/mL (MTT).
With `CCc1ccc(N=C2C(=O)Nc3ccccc32)cc1` the IC50 was 64.7 µM (MTT; 48 h).
For `Cc1cc(NS(=O)(=O)c2ccc(NC(=O)/C(C#N)=C/c3cccnc3)cc2)no1`, the IC50 was > 200 µM (MTT; 48 h).
The IC50 of `Cc1ccc(CN2C(=O)C(=Nc3cccc(Cl)c3)c3ccccc32)cc1` is reported as 1.05 µM (MTT; 48 h).
`Fc1ccc2c(-c3nnc(Cc4ccccc4)s3)nn(Cc3ccc(Cl)cc3Cl)c2c1` has an IC50 of 85.1 µM (48 h).
`CC(=O)O[C@@H]1[C@@H](OC(C)=O)[C@H](OC(C)=O)CO[C@H]1n1cc(Cn2c(C(C)=O)nc3ccccc32)nn1` has an IC50 of 7.74 µM (LDH; 48 h).
With `CCC(C(=O)N1C(=O)C(=Nc2ccc(Cl)cc2Br)c2ccccc21)c1ccccc1` (stereo not shown) the IC50 was 30.9 µM (MTT; 48 h).
`FC(F)(F)c1ccc(-c2cc(COc3cc(C(F)(F)F)nc4ccccc34)on2)cc1` gave an IC50 of > 100 µM (MTS; 72 h).
`COc1cc(N=C2C(=O)Nc3ccccc32)cc(OC)c1` gave an IC50 of 24.4 µM (MTT; 48 h).
`OCn1cncn1` has an IC50 of 48.8 µM (MTT; 24 h).
`Cc1cccc(N=C2C(=O)Nc3ccccc32)c1` gave an IC50 of > 100 µM (MTT; 48 h).
`COc1ccc2c(-c3nc(-c4ccccc4)no3)nn(Cc3ccncc3)c2c1` gave an IC50 of 10.8 µM (48 h).
The IC50 of `Clc1ccc(-c2cc(CNc3cccc4cccnc34)on2)c(Cl)c1` is reported as > 100 µM (MTS; 72 h).
For `COc1ccc(N(Cc2csc(-c3ccc(C)cc3)n2)C(=O)CCCCCC(=O)NO)cc1`, the IC50 was 1.19 µM (MTT; 72 h).
For `N#Cc1ccc(-c2cc(COc3cc(C(F)(F)F)nc4ccccc34)on2)cc1`, the IC50 was > 100 µM (MTS; 72 h).
The IC50 of `Cc1c2c(nn1C)CSCc1cc(n(C)n1)CSc1cc(c3ccccc3c1)OCCCc1c(C(=O)O)n(C)c3c-2c(Cl)ccc13` is reported as 25 µM (CCK-8).
`COc1cccc2c1C(=O)c1c(O)c3c(c(O)c1C2=O)C[C@@](O)(C(=O)CO)C[C@@H]3O[C@H]1C[C@H](N)[C@H](O)[C@H](C)O1` gave an IC50 of 41.2 µM (MTT).
With `CC1(P2(=O)CCCCC2)CCCCC1` the IC50 was 69.3 µM (MTT; 72 h).
The IC50 of `Clc1ccc(Cn2nc(-c3ncc(-c4ccccc4)s3)c3ccccc32)c(Cl)c1` is reported as 404 µM (48 h).
With `Cc1cc2c(C(N)=O)cccc2n1-c1nc2c(c(NCc3ccccn3)n1)CCCN2` the IC50 was 0.8 µM (ATP luminescence; 72 h).
